Assay outcomes as filed in PubChem BioAssay.
Rows were chosen to be rich in hits. Some 2.5% of all compounds tested hit in one or more screens of this group.
TRPC6 inhibitor – blocks the mouse TRPC6 cation channel; HEK293-TRPC6, membrane potential dye, ACh-evoked depolarization; stronger effect = lower value; B-score at 10 µM; Q61143; 310,000 compounds, 1.1% hits; AID 2553;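 active means B-score under library mean minus 3 SD, initial fluorescence not abnormally high, positive integrated signal ratio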;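 further: B-score derived from integrated fluorescence ratio over the kinetic read; more negative B-score means stronger inhibition of depolarization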
Platelet DG rel – platelet dense granule release activity; human platelet-rich plasma, SFLLRN dense granule ATP release, luminescence; inhibition, %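 (compounds screened at 7.5 µM in platelet-rich plasma)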; AID 1663; 300,000 compounds, 0.22% hits;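 active means mean replicate score, as percent of positive control, at or above 50; inconclusive means mean below 50 but at least one replicate at or above 50; inactive means mean and every replicate below 50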
TRPC6 act – mouse TRPC6 channel activation. HEK293-TRPC6 membrane potential dye fluorescence; stronger effect = higher value. B-score at 10 µM. 310,000 compounds, 0.13% hits. AID 2550. Q61143;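 active means B-score of the integrated fluorescence ratio above library mean plus 3 SD, and starting fluorescence ratio within library mean plus 5 SD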;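 further: higher score means more depolarization so channel activation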
TRPC4 potent – allosterically enhances the mouse TRPC4 cation channel; Q9QUQ5; HEK293 TRPC4beta/mu-opioid, DAMGO EC20, Fluo-4 Ca2+ flux; stronger effect = higher value; B-score at 10 µM; 310,000 compounds, 0.42% hits; AID 2227;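 active means B-score of calcium response area above 5 SD of library B-scores, with initial fluorescence ratio within 5 SD of library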;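 further: B-score of integrated fluorescence ratio over time as area under calcium response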
Target sequence (Q9QUQ5 whole entry, looked up): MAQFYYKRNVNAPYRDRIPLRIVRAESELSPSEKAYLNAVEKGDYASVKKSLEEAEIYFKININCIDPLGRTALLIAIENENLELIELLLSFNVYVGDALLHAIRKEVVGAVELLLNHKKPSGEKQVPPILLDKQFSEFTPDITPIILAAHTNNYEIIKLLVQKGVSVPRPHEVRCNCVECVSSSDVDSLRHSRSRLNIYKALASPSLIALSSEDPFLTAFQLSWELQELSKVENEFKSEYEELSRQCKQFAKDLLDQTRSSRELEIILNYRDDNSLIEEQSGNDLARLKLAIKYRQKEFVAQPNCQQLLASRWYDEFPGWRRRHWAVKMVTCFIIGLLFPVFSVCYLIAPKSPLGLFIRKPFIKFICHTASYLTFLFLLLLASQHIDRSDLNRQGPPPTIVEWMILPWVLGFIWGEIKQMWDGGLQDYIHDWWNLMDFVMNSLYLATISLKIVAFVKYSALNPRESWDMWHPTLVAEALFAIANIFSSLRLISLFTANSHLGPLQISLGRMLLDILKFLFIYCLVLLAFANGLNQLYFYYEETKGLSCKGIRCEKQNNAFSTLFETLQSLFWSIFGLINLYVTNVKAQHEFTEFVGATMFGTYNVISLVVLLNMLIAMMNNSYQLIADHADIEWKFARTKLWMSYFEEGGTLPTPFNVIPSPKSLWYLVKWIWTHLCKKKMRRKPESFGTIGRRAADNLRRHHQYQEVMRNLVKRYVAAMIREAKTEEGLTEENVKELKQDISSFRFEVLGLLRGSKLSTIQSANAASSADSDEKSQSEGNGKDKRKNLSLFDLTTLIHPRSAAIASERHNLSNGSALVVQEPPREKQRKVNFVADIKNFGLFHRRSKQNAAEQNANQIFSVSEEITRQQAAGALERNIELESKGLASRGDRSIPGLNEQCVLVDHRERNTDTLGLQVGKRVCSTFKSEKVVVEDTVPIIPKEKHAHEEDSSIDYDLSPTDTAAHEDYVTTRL
TRPC4 act – activators of mouse TRPC4 channel | Q9QUQ5 | HEK293 TRPC4beta/mu-opioid, Fluo4 calcium fluorescence; stronger effect = higher value | B-score at 10 µM | 310,000 compounds, 0.49% hits | AID 2237;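 active means B-score above 5 SD of library B-scores, and initial fluorescence ratio not above library mean plus 5 SD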;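 further: positive B-score marks a calcium rise read as TRPC4 activation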
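system = HEK293 cells stably co-expressing mouse TRPC4beta and mu-opioid receptor | schedule = Fluo4 dye loading 45 min at room temperature, 110 s recording | measure = B-scored integrated calcium fluorescence ratio | signal = Fluo4 calcium-sensitive dye fluorescence, kinetic, 1 Hz baseline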
TRPC4 block – inhibitors of mouse TRPC4 channel; Q9QUQ5; HEK293 TRPC4beta/mu-opioid, DAMGO-evoked Fluo4 calcium flux; stronger effect = lower value; B-score at 10 µM; 300,000 compounds, 0.39% hits;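 active means B-score over 3 SD under the library average, no early fluorescence shift, positive overall ratio signal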
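Material: HEK293 cells with stable TRPC4beta plus mu-opioid receptor expression / Probe or stimulus: DAMGO in two steps, submaximal then maximal / Compound: single concentration per test compound / Technique: kinetic Fluo4 fluorescence imaging of calcium influx / Read-out: per-well B score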
The depositor's hits bear a star; i = inactive; ? = inconclusive; . = not tested or not shown.

SMILES	TRPC6 inhibitor	Platelet DG rel	TRPC6 act	TRPC4 potent	TRPC4 act	TRPC4 block
O=C(NC(=S)NCC1CCCO1)c1ccccc1[N+](=O)[O-] (configuration not stated)	i	5	i	i	i	i
COc1ccc(O)c(CN2CCCC(N3CCN(c4ccccc4OC)CC3)C2)c1 (configuration not stated)	i	-2	i	i	43*	i
COc1ccc(C(CNC(=O)C(Cc2ccccc2)NC(N)=O)N(C)C)cc1 (configuration not stated)	i	7	i	i	112*	i
CCC1(C)N(O)C(C)(C)C(c2ccc(F)cc2)=[N+]1[O-] (configuration not stated)	i	5	i	i	i	i
COc1ccc(C2=CC(=O)C=CC2=O)cc1	i	5	i	i	91*	i
CCN(CC)CCCNCC(=O)Nc1ccc2c(c1)CCC2	i	-10	i	i	i	i
Cc1ccc(C)c(-n2cc(CNCCCn3cccn3)c(-c3ccccc3)n2)c1	i	-2	i	i	205*	i
NN=C1c2cc([N+](=O)[O-])ccc2-c2ccc([N+](=O)[O-])cc21	i	-4	i	18*	i	i
CCCn1c(N)c(C(=O)CSc2n[nH]c(-c3ccc(C)cc3)n2)c(=O)[nH]c1=O	i	4	i	123*	i	i
CCOC(=O)CN1N=C(/C=C/c2ccc(C(C)C)cc2)CCC1=O	i	1	i	11*	i	i
O=C(CCC1CCCN(Cc2cccc3c2OCO3)C1)NCc1ccc(F)c(F)c1 (configuration not stated)	i	1	i	i	i	i
CC(C)C[C@@H](COc1ccccc1)N1CCN(CCc2ccccc2)CCC1=O	i	0	i	i	i	.
Cc1ccc(Cn2c(=N)c(C(=O)NC3CCCC3)cc3c(=O)n4ccccc4nc32)cc1	i	4	i	78*	66*	i
NC(=O)c1nsc(C(=O)N(c2ccccc2F)C(C(=O)NCc2ccccc2)c2ccc(O)cc2)c1N (configuration not stated)	i	1	i	i	i	i
O=C1C=C(O)CC(c2ccc(Cl)cc2)C1 (configuration not stated)	i	2	i	i	i	i
COC(=O)CCC(=O)OC1(C)C(=O)C=C2C=C(C3CC3)N(CCc3ccccn3)C=C2C1=O (configuration not stated)	i	1	i	i	i	i
N=c1c(C(=O)NC2CCCCC2)cc2c(=O)n3ccccc3nc2n1CCc1ccccc1	-5*	-11	i	i	i	i
Oc1ccc(CNCC2COc3ccccc3O2)cc1 (configuration not stated)	i	2	i	i	i	i
Cc1cc(O)cc(O)c1C(=O)Cc1ccccc1	i	12	i	i	i	i
Cc1ccc([N+](=O)[O-])cc1S(=O)(=O)Nc1ccc(OCC(=O)N2CCOCC2)cc1	i	-18	i	i	i	i
CC1CCN(CCc2nc3cc(NS(=O)(=O)c4ccc(F)cc4)ccc3n2C)CC1	i	-1	i	15*	i	i
CC1CC(C)CN(CCCNC(=O)CCC(=O)N2CCOc3ccccc32)C1 (configuration not stated)	i	6	i	i	73*	i
CCN(CCCNC(=O)CCCOc1cc(=O)n(C)c2ccccc12)Cc1ccccc1	i	5	i	21*	i	i
Cc1ccc(SC[C@H](Cc2ccccc2)N2CCN(C)CCC2=O)cc1	i	-2	i	i	81*	.
COc1ccc(C(=O)NNC(=S)NC(=O)c2cccnc2)cc1	i	29	i	i	i	i
SMILES	TRPC6 inhibitor	Platelet DG rel	TRPC6 act	TRPC4 potent	TRPC4 act	TRPC4 block
COc1cc(/C=N/NC(=O)/C(=C/c2ccccc2)CCO)ccc1O	i	56*	i	i	i	i
CC(C)NC(=S)N1CCN(C/C=C/c2ccccc2)CC1	i	-1	i	i	i	-6*
O=C(N/N=C/c1sc(N2CCOCC2)nc1-c1ccccc1)c1ccc(O)cc1	i	1	i	i	i	i
Oc1ccc(-c2ccccc2)cc1CN1CCCCCC1	i	2	i	i	i	i
Cc1ccc(S(=O)(=O)N2CCN(C)CC2)cc1C	i	1	i	i	i	i
O=C1C2C(C(=O)N1c1ccccc1)N1CCCN1C2c1ccccc1 (configuration not stated)	i	6	i	i	i	i
O=C1CCCC(=O)N1c1ccc(N2CCN(c3ccc([N+](=O)[O-])cc3)CC2)c([N+](=O)[O-])c1	i	-3	i	21*	i	i
O=C(Nc1ccncc1)c1ccc(Cl)c(S(=O)(=O)N2CCc3ccccc32)c1	i	6	i	i	95*	i
COc1cc2c(cc1OC)-c1cc(Nc3ccccc3)nc(=O)n1CC2	i	131*	i	i	i	i
N/C(=N\OC(=O)c1ccc2ccccc2c1)c1ccccn1	i	66*	i	i	i	i
CC(OC(=O)C1CC1)C(=O)Nc1ccc([N+](=O)[O-])cc1Cl (configuration not stated)	i	-2	i	i	i	i
CC(C)(C)n1nnnc1C(c1ccc(Cl)cc1)N(Cc1cccnc1)Cc1ccco1 (configuration not stated)	i	-48	i	42*	i	i
CC(NC(=O)c1ccccc1NC(=O)CN1CCc2ccccc2C1)c1ccccc1 (configuration not stated)	i	5	i	15*	i	i
Cc1nnsc1C(=O)N/N=C/c1c(F)cccc1Cl	i	1	i	i	i	i
S=c1[nH]nc(-c2ccncc2)n1/N=C/C(Cl)=C\c1ccccc1	i	1	i	12*	i	i
Cc1nc(N2CCC(C)CC2)c2c(C)c(C(=O)O)sc2n1	i	2	i	i	i	i
CN(C)CCNC(=O)c1cc2sc3ccccc3c2s1	i	0	i	10*	i	i
CC(C)Sc1nc2sc3c(c2c2nnc(SCC(=O)NCc4ccco4)n12)CCCC3	i	1	i	i	i	-7*
O=C(c1ccccc1Cl)N1CCN(S(=O)(=O)c2cccs2)CC1	i	4	i	i	i	i
COc1ccccc1/C=C/CN1CCCC(CCC(=O)NCc2ccc(F)c(F)c2)C1 (configuration not stated)	i	7	i	i	118*	i
